Reference: ChEMBL document CHEMBL1121663, “(Acylaryloxy)acetic acid diuretics. 3. 2,3-Dihydro-5-acyl-2-benzofurancarboxylic acids, a new class of uricosuric diuretics” (1981)
Several values for one entry are separate records, joined by “and”; a condition that tells them apart may be missing. Equal values may be shown once.

Columns and labels:
Pan troglodytes [1] = experiment: Compound was tested for natriuretic activity in chimpanzee at 5 mg/kg dose activity is measured as microequivalent of Na+/minute; muequiv of Na+/min; assay type: functional
Method in brief: (§1)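 Inulin iv gave GFR; urate and inulin clearances and Na+, K+, Cl- excretion were measured by AutoAnalyzer. Controls were three 20-min periods; compound was given orally in aqueous solution via nasal catheter. Response was the mean of eight 15-20 min periods, reported as treatment minus control from single experiments.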

Canis familiaris [2] = experiment: Compound was tested for diuretic activity in dogs at 5 mg/kg dose after oral administration measured as microequivalent of Cl-/minute; assay type: functional, Canis lupus familiaris, Urine
Method in brief: (§2)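 Oral dog test: water loading (250 mL po, then 500 mL 1 h later). One hour later bladders were emptied by catheter and compound or placebo given in gelatin capsules. Dogs were kept in metabolism cages. Voided urine plus catheterized bladder urine was pooled at 5 h, and Na+, K+ and Cl- were measured by standard methods. Geometric means are reported.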

Canis familiaris [3] = experiment: Compound was tested for diuretic activity in dogs at 5 mg/kg dose after oral administration measured as microequivalent of K+/minute; assay type: functional, Canis lupus familiaris, Urine; method in brief: as §2
Canis familiaris [4] = experiment: Compound was tested for diuretic activity in dogs at 5 mg/kg dose after oral administration measured as microequivalent of Na+/minute; assay type: functional, Canis lupus familiaris, Urine; method in brief: as §2
Canis familiaris [5] = experiment: Compound was tested for diuretic activity in dogs at 5 mg/kg dose after intravenous administration measured as microequivalent of Cl-/minute; 9/510 (Control/Drug treated); assay type: functional, Canis lupus familiaris, Urine
Method in brief: (§3)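 Intravenous dog clearance study. A priming iv injection of 1.5 mL/kg isoosmotic pH 7.4 phosphate buffer (20 mg PO4/kg) was given first. This was followed by infusion of 3 mL/min pH 7.4 buffer containing 4% mannitol (6.9 mg PO4/min) throughout the experiment. Urinary Na+, K+ and Cl- were measured by standard methods. Each value is the mean of the two highest consecutive 15-min collections.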

Canis familiaris [6] = experiment: Compound was tested for diuretic activity in dogs at 5 mg/kg dose after intravenous administration measured as microequivalent of K+/minute; 5/19 (Control/Drug treated); assay type: functional, Canis lupus familiaris, Urine; method in brief: as §3
Rattus norvegicus [7] = experiment: Natriuretic activity in rats at 27 mg/kg of dosage; mequiv of Na; assay type: functional
Method in brief: (§4)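 Rats housed three per metabolism cage received placebo vehicle or compound as a suspension in a final volume of 5.0 mL orally, with placebo groups run concurrently. Urine was collected over 0–5 h and analysed for Na+, K+ and Cl− by standard methods. Values are mequiv per cage, given as geometric means of three cages per dose level.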

Rattus norvegicus [8] = experiment: Natriuretic activity in rats at 3 mg/kg of dosage; mequiv of Na; assay type: functional; method in brief: as §4
Rattus norvegicus [9] = experiment: Natriuretic activity in rats at 81 mg/kg of dosage; mequiv of Na; assay type: functional; method in brief: as §4
Rattus norvegicus [10] = experiment: Natriuretic activity in rats at 9 mg/kg of dosage; mequiv of Na; assay type: functional; method in brief: as §4
[11] = Compound was tested for natriuretic activity in chimpanzee at 5 mg/kg dose activity is measured as ratio of clearance of urate / […]; Curate/Cinulin; assay type: functional; method in brief: as §1
Canis familiaris [12] = experiment: Diuretic activity in dogs following 5 mg/kg oral administration.
Canis familiaris [13] = experiment: Compound was tested for diuretic activity in dogs at 5 mg/kg dose after intravenous administration measured as microequivalent of Na+/minute; 3/84 (Control/Drug treated); assay type: functional, Canis lupus familiaris, Urine
Canis familiaris [14] = experiment: Compound was tested for diuretic activity in dogs at 5 mg/kg dose after intravenous administration, activity is expressed as urine volume; 0.4/2; assay type: functional, Canis lupus familiaris
Pan troglodytes [15] = experiment: Compound was tested for natriuretic activity in chimpanzee measured as microequivalent of Na+/minute at 1 mg/kg; mequiv of Na; assay type: functional; method in brief: as §1
Pan troglodytes [16] = experiment: Compound was tested for natriuretic activity in chimpanzee measured as microequivalent of Na+/minute at 1.0 mg/kg dose; mequiv of Na; assay type: functional; method in brief: as §1
Pan troglodytes [17] = experiment: Compound was tested for natriuretic activity in chimpanzee measured as microequivalent of Na+/minute at 0 mg/kg; mequiv of Na; assay type: functional; method in brief: as §1
Pan troglodytes [18] = experiment: Compound was tested for natriuretic activity in chimpanzee measured as microequivalent of Na+/minute at 0.0312 mg/kg; mequiv of Na; assay type: functional; method in brief: as §1
Pan troglodytes [19] = experiment: Compound was tested for natriuretic activity in chimpanzee measured as microequivalent of Na+/minute at 10 mg/kg; mequiv of Na; assay type: functional; method in brief: as §1
[20] = Activity is measured as ratio of clearance of urate / […] at 0 mg/kg; Curate/Cinulin; assay type: functional
Method in brief: (§5)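 Inulin iv gave GFR, and urate clearance was measured by AutoAnalyzer. Controls came from three 20-min periods. Aqueous compound was given orally by nasal catheter, and the response was averaged over eight 15-20 min periods. Values are treatment minus control from single experiments.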

[21] = Activity is measured as ratio of clearance of urate / […] at 0.0312 mg/kg; Curate/Cinulin; assay type: functional; method in brief: as §5
[22] = Activity is measured as ratio of clearance of urate / […] at 1.0 mg/kg dose; Curate/Cinulin; assay type: functional; method in brief: as §5
[23] = Activity is measured as ratio of clearance of urate / […] at 10 mg/kg; Curate/Cinulin; assay type: functional; method in brief: as §5
Pan troglodytes [24] = species on record: Pan troglodytes; experiment: Compound was tested for natriuretic activity in chimpanzee measured as microequivalent of Na+/minute at […]; mequiv of Na; assay type: functional; method in brief: as §1
Canis familiaris [25] = experiment: Compound was tested for diuretic activity in dogs at 5 mg/kg dose after intravenous administration measured as microequivalent of K+/minute; 4/19 (Control/Drug treated); assay type: functional, Canis lupus familiaris, Urine; method in brief: as §3
Canis familiaris [26] = experiment: Compound was tested for diuretic activity in dogs at 5 mg/kg dose after intravenous administration measured as microequivalent of Cl-/minute (Control/Drug treated); assay type: functional, Canis lupus familiaris, Urine; settings: in the assay text read “oral” for “intravenous”
Canis familiaris [27] = experiment: Compound was tested for diuretic activity in dogs at 5 mg/kg dose after intravenous administration measured as microequivalent of K+/minute (Control/Drug treated); assay type: functional, Canis lupus familiaris, Urine; settings: in the assay text read “oral” for “intravenous”
Canis familiaris [28] = experiment: Compound was tested for diuretic activity in dogs at 5 mg/kg dose after oral administration measured as microequivalent of Na+/minute
Canis familiaris [29] = experiment: Compound was tested for diuretic activity in dogs at 5 mg/kg dose after intravenous administration measured as microequivalent of Cl-/minute; 7/1385 (Control/Drug treated); assay type: functional, Canis lupus familiaris, Urine; method in brief: as §3
Canis familiaris [30] = experiment: Compound was tested for diuretic activity in dogs at 5 mg/kg dose after intravenous administration measured as microequivalent of K+/minute; assay type: functional, Canis lupus familiaris, Urine; settings: in the assay text read “oral” for “intravenous”
Canis familiaris [31] = experiment: Compound was tested for diuretic activity in dogs at 5 mg/kg dose after intravenous administration measured as microequivalent of Cl-/minute; assay type: functional, Canis lupus familiaris, Urine; settings: in the assay text read “oral” for “intravenous”
Canis familiaris [32] = experiment: Compound was tested for diuretic activity in dogs at 5 mg/kg dose after oral administration measured as microequivalent of Na+/minute; remark: listed apart in the source
[33] = Activity is measured as ratio of clearance of urate / […] at […]; Curate/Cinulin; assay type: functional; method in brief: as §5
Canis familiaris [34] = experiment: Compound was tested for diuretic activity in dogs at 5 mg/kg dose after intravenous administration, activity is expressed as urine volume; 1/6; assay type: functional, Canis lupus familiaris
Canis familiaris [35] = experiment: Compound was tested for diuretic activity in dogs at 5 mg/kg dose after intravenous administration measured as microequivalent of Na+/minute; 4/193 (Control/Drug treated); assay type: functional, Canis lupus familiaris, Urine
Canis familiaris [36] = experiment: Compound was tested for diuretic activity in dogs at 5 mg/kg dose after intravenous administration measured as microequivalent of Na+/minute; 46/767 (Control/Drug treated); assay type: functional, Canis lupus familiaris, Urine
Canis familiaris [37] = experiment: Compound was tested for diuretic activity in dogs at 5 mg/kg dose after intravenous administration, activity is expressed as urine volume

Row | Compound | Oral activity (Rattus norvegicus [7]) | Oral activity (Rattus norvegicus [8]) | Oral activity (Rattus norvegicus [9]) | Oral activity (Rattus norvegicus [10]) | Urine volume (Canis familiaris [12]) [mL] | further results
1 | O=C(O)c1cc2cc(C(=O)c3cccs3)c(Cl)c(Cl)c2o1 | 88 | 32 | 131 | 62 | 270 | Oral activity (Pan troglodytes [1]): 396; Oral activity (Canis familiaris [2]): 9.8; Oral activity (Canis familiaris [3]): 1.6; Oral activity (Canis familiaris [4]): 6.9; Cl- excretion (Canis familiaris [5]): 510 µequiv/min; K+ excretion (Canis familiaris [6]): 19 µequiv/min; Ratio [11]: 0.061
2 | CC(=O)c1cc2c(c(Cl)c1Cl)OC(C(=O)O)C2 (stereo unspecified) | 76 | 13 | 161 | 26 |  | Oral activity (Canis familiaris [13]): 3; Urine volume (Canis familiaris [14]): 0.4 mL/min
3 | O=C(c1cccs1)c1cc2c(c(Cl)c1Cl)O[C@@H](C(=O)O)C2 [listing 1 of 2 here] |  |  |  |  |  | Oral activity (Pan troglodytes [15]): 711 and 637; Oral activity (Pan troglodytes [16]): 540; Oral activity (Pan troglodytes [17]): 26; Oral activity (Pan troglodytes [18]): 256; Oral activity (Pan troglodytes [19]): 622 and 482; Ratio [20]: 0.013; Ratio [21]: 0.01; Ratio [22]: -0.019; Ratio [23]: 0.376 and 0.358; Oral activity (Pan troglodytes [24]): 492
4 | O=C(c1ccccc1)c1cc2c(c(Cl)c1Cl)OC(C(=O)O)C2 (stereo unspecified) | 117 | 59 | 119 | 85 |  | K+ excretion (Canis familiaris [25]): 19 µequiv/min
5 | O=C(c1ccco1)c1cc2c(c(Cl)c1Cl)OC(C(=O)O)C2 (stereo unspecified) | 218 | 69 | 322 | 150 |  | 
6 | O=C(c1cccs1)c1cc2c(c(Cl)c1Cl)OC(c1nnn[nH]1)C2 (stereo unspecified) | 16 | 13 | 29 | 16 |  | 
7 | N#CC1Cc2cc(C(=O)c3cccs3)c(Cl)c(Cl)c2O1 (stereo unspecified) | 10 | 6 | 8 | 9 | 190 | Oral activity (Canis familiaris [26]): 2.2; Oral activity (Canis familiaris [27]): 1.1; Oral activity (Canis familiaris [28]): 1
8 | O=C(c1cccs1)c1cc2c(c(Cl)c1Cl)O[C@H](C(=O)O)C2 | 283 | 177 | 339 | 251 | 501 | Oral activity (Pan troglodytes [1]): 1451; Oral activity (Canis familiaris [2]): 53.7; Oral activity (Canis familiaris [3]): 8.3; Oral activity (Canis familiaris [4]): 46; Cl- excretion (Canis familiaris [29]): 1380 µequiv/min; Ratio [11]: 0.132
9 | NC(=O)C1Cc2cc(C(=O)c3cccs3)c(Cl)c(Cl)c2O1 (stereo unspecified) | 11 | 7 | 25 | 9 | 229 | Oral activity (Canis familiaris [2]): 3; Oral activity (Canis familiaris [3]): 1.7; Oral activity (Canis familiaris [4]): 2.1; Oral activity (Canis familiaris [26]): 3; Oral activity (Canis familiaris [27]): 1.7; Oral activity (Canis familiaris [28]): 2.1
10 | N=C(N)NC(=O)C1Cc2cc(C(=O)c3cccs3)c(Cl)c(Cl)c2O1 (stereo unspecified) | 143 | 72 | 159 | 98 | 212 | Oral activity (Canis familiaris [2]): 4.8; Oral activity (Canis familiaris [3]): 1.2; Oral activity (Canis familiaris [4]): 4.9; Oral activity (Canis familiaris [30]): 1.2; Oral activity (Canis familiaris [31]): 4.8; Oral activity (Canis familiaris [32]): 4.9
11 | O=C(c1cccs1)c1cc2c(c(Cl)c1Cl)O[C@@H](C(=O)O)C2 [listing 2 of 2 here] |  |  |  |  |  | Ratio [33]: 0.157
12 | NNC(=O)C1Cc2cc(C(=O)c3cccs3)c(Cl)c(Cl)c2O1 (stereo unspecified) | 89 | 34 | 140 | 81 |  | 
13 | O=C(c1cccs1)c1cc2c(c(Cl)c1Cl)OC(CO)C2 (stereo unspecified) | 68 | 16 | 72 | 45 |  | 
14 | O=C(c1ccc2c(c1)CC(C(=O)O)O2)c1cccs1 (stereo unspecified) | 7 | 6 | 22 | 4 |  | Urine volume (Canis familiaris [34]): 1 mL/min; Na+ excretion (Canis familiaris [35]): 193 µequiv/min
15 | O=C(c1cnsn1)c1cc2c(c(Cl)c1Cl)OC(C(=O)O)C2 (stereo unspecified) | 230 | 38 | 284 | 82 |  | Oral activity (Pan troglodytes [1]): 88; Na+ excretion (Canis familiaris [36]): 767 µequiv/min; Ratio [11]: 0.096
16 | NS(=O)(=O)c1cc(C(=O)O)c(NCc2ccco2)cc1Cl [FUROSEMIDE] | 125 | 6 | 234 | 7 |  | Oral activity (Pan troglodytes [1]): 1035; Urine volume (Canis familiaris [37]): 700 mL; Ratio [11]: -0.02
